# Experimental data: ChEMBL document CHEMBL4350958, “Rational Design of Short Peptide Variants by Using Kunitzin-RE, an Amphibian-Derived Bioactivity Peptide, for Acquired Potent Broad-Spectrum Antimicrobial and Improved Therapeutic Potential of Commensalism Coinfection of Pathogens” (J Med Chem, 2019)
# Active and inactive are the calls of the source. The rule behind the calls is not given here.
# Legend:
# Escherichia coli [1] = assay: Induction of outer membrane permeabilization in Escherichia coli ATCC 25922 at 1 to 64 uM by NPN-dye based assay; type: organism-based
# Procedure, shortened: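 Mid-log E. coli ATCC 25922 (OD600 0.2) with 10 μM NPN in 5 mM HEPES pH 7.4 with 5 mM glucose for 30 min, background subtracted (ex 350, em 420 nm). Mixed with equal volume of peptide (1 to 64 μM) and fluorescence followed to plateau. Uptake normalised to 10 μg/mL polymyxin B. Three independent experiments, each with three technical replicates.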
# Candida albicans = assay: Fungicidal activity against Candida albicans cgmcc2.2086 assessed as reduction in bacterial growth at MFC by time-kill assay; type: functional, organism-based
# Procedure, shortened: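 Time-kill assay. E. coli ATCC 25922, S. aureus ATCC 29213 or C. albicans cgmcc 2.2086 at a final 0.5-1×10^5 CFU mL-1 treated at 1×MBC/MFC. Aliquots collected at different times to calculate survival, with an untreated control. Mean of three independent experiments, each with three technical replicates.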
# Pseudomonas aeruginosa [2] = assay: Bactericidal activity against melittin-resistant Pseudomonas aeruginosa ATCC 27853 incubated for 24 hrs followed by replating on agar plate and measured after overnight incubation; type: functional, organism-based
# Pseudomonas aeruginosa [3] = assay: Antibacterial activity against gentamicin-resistant Pseudomonas aeruginosa ATCC 27853 measured after 24 hrs; type: functional, organism-based
# Procedure, shortened: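 Broth microdilution modified from NCCLS. Mid-log bacteria at (0.5–1) × 10^5 CFU mL−1 in MHB, mixed with peptides serially diluted in 0.2% BSA. Incubated 24 h at 37 °C, read at A492. MIC taken as lowest concentration giving 95% growth inhibition. At least three independent experiments, each with three technical replicates.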
# Escherichia coli [4] = assay: Drug uptake in plasma membrane of Escherichia coli ATCC 25922 at MBC measured after 30 mins using FITC-labeled compound by microscopic analysis; type: ADME, organism-based; conditions: in vivo, 0.5 h
# Procedure, shortened: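 E. coli ATCC 25922 or S. aureus ATCC 29213 (OD600 0.2) incubated with FITC-labeled peptide at 1×MBC, 37 °C, 30 min. Cells washed, resuspended with PI (10 μg/mL) in PBS, smeared and imaged by superresolution microscopy using 488 and 535 nm filters for FITC and PI. Peptide-free cells served as controls. Three independent scans.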
# Escherichia coli [5] = assay: Antibacterial activity against Escherichia coli ATCC 25922 assessed as ratio of MIC95 in presence of NaCl to in absence of NaCl; type: functional
compound,measurement,setting,value
CC[C@H](C)[C@H](NC(=O)CN)C(=O)NCC(=O)N[C@@H](C)C(=O)N[C@H](C(=O)N[C@@H](CC(C)C)C(=O)N[C@@H](CCCCN)C(=O)N[C@H](C(=O)N[C@@H](CC(C)C)C(=O)N[C@H](C(=O)N[C@H](C(=O)NCC(=O)N[C@@H](CC(C)C)C(=O)N1CCC[C@H]1C(=O)N[C@@H](C)C(=O)N[C@@H](CC(C)C)C(=O)N[C@H](C(=O)N[C@@H](CO)C(=O)N[C@@H](Cc1c[nH]c2ccccc12)C(=O)N[C@H](C(=O)N[C@@H](CCCCN)C(=O)N[C@@H](CCCNC(=N)N)C(=O)N[C@@H](CCCCN)C(=O)N[C@@H](CCCNC(=N)N)C(=O)N[C@@H](CCC(N)=O)C(=O)N[C@@H](CCC(N)=O)C(N)=O)[C@@H](C)CC)[C@@H](C)CC)[C@@H](C)O)[C@@H](C)O)C(C)C)C(C)C [MELITTIN],Activity,Escherichia coli [1],Active
same,Activity,Candida albicans,Active
H-AARIILRWRFR-NH2,Activity,Pseudomonas aeruginosa [2],Active
same,Activity,Pseudomonas aeruginosa [3],Active
same,Drug uptake,Escherichia coli [4],Active
H-AARRILRWIFR-NH2,Ratio,Escherichia coli [5],16
